Key:
[1] = species on record: Rattus norvegicus; assay: The compound was tested for the plasma binding in rat; type: ADME, organism-based
[2] = The compound was tested for the plasma binding in human; type: ADME, cell-free
In short: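 Fresh heparinized human plasma (1.0 mL, obtained daily) was spiked with 0.02 mL test solution and incubated about 15 min. Duplicate samples went through saline-equilibrated Sephadex G-25 desalting columns by centrifugation. Eluate and gel were γ-counted for 1 min or to 1% σ error. % bound = net cpm eluate / net cpm (eluate + gel) × 100.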

[3] = tested on: Rattus norvegicus; assay: Biodistribution of compound in rat blood after 5 min of administration; type: ADME, organism-based; conditions: in vivo
In short: (§1)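 Female Sprague-Dawley rats (150–200 g) received the 99mTc complex in normal saline (~12.5 μCi/mL) via a lateral tail vein at ~25 μCi/kg. They were killed by cervical dislocation 5 min after injection. Tissues were washed with saline, blotted, weighed and γ-counted, and the read-out was percent injected dose per g tissue.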

[4] = tested on: Rattus norvegicus; assay: Biodistribution of compound in rat heart after 5 min of administration; type: ADME, organism-based; conditions: in vivo; in short: as §1
[5] = tested on: Rattus norvegicus; assay: Biodistribution of compound in rat kidney after 5 min of administration; type: ADME, organism-based; conditions: in vivo; in short: as §1
[6] = tested on: Rattus norvegicus; assay: Biodistribution of compound in rat liver after 5 min of administration; type: ADME, organism-based; conditions: in vivo; in short: as §1
[7] = tested on: Rattus norvegicus; assay: Biodistribution of compound in rat lung after 5 min of administration; type: ADME, organism-based; conditions: in vivo
In short: (§2)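 Rats received the 99mTc complex in normal saline (~12.5 μCi/mL) by lateral tail vein injection at ~25 μCi/kg and were killed by cervical dislocation at the stated time. Tissues were washed with saline, blotted, weighed and γ-counted to give percent injected dose/g. Time-course values are averages of male and female rats.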

[8] = tested on: Rattus norvegicus; assay: (§3) Biodistribution of compound in rat muscle after 5 min of administration; type: ADME, organism-based, Muscle tissue; conditions: in vivo
In short: as §1, with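 “the” for “the 99mTc”, “through” for “via”, “Rats” for “They”, “γ-counted to give” for “γ-counted, and the read-out was”, “dose/g” for “dose per g”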

[9] = as §3; type: ADME, organism-based, Muscle tissue; conditions: in vivo; in short: as §2

| Substance | Plasma binding [1] [%] | Plasma binding [2] [%] | Dose/g [3] [%] | Dose/g [4] [%] | Dose/g [5] [%] | Dose/g [6] [%] | Dose/g [7] [%] | Dose/g [8] [%] | Dose/g [9] [%] |
| --- | --- | --- | --- | --- | --- | --- | --- | --- | --- |
| Bis(1,2,3-trimethylbenzene)technetium | 6.6 | 24 | 0.13 | 1 | 9 | 1 | 0.66 | 0.27 | – |
| Bis(toluene)technetium | – | – | 0.2 | 0.22 | 3.4 | 2.6 | 0.51 | – | 0.069 |
| Bis(m-xylene)technetium | – | – | 0.1 | 0.47 | 8 | 2 | 0.59 | – | 0.17 |
| Bis(1,2,4-trimethylbenzene)technetium | 12 | 20 | 0.38 | 1.4 | 7 | 0.8 | 0.78 | 0.32 | – |

Source: ChEMBL document CHEMBL1125797, “Synthesis, characterization and myocardial uptake of cationic bis(arene)technetium(I) complexes” (J Med Chem, 1991)
